{"source": "ChEMBL document CHEMBL1122519", "about": "“Bispyridinamines: a new class of topical antimicrobial agents as inhibitors of dental plaque” (1984)", "key": {"Streptococcus mutans [1]": {"tested_on": "Streptococcus mutans", "assay": "Compound is evaluated for the effect of saliva upon the staining potential of the compound at 0% of saliva and at 0.01 percentage of compound; - = No staining", "format": "functional, organism-based", "in_short": "(§1)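 Hydroxylapatite plate antiplaque assay against S. mutans run for 48 h, with two 1-min exposures to aqueous compound per 24 h. Growth medium contained 0, 5 or 50% pooled human saliva (paraffin-stimulated, centrifuged, filtered, membrane-sterilized). Plaque was stained with FD&C Red No. 3 and graded none, slight or moderate. Staining potential was scored on plates run without inoculum and graded none or slight.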"}, "Staphylococcus aureus": {"tested_on": "Staphylococcus aureus", "assay": "Minimum antimicrobial inhibitory concentration against Staphylococcus aureus", "format": "functional", "in_short": "(§2)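 Serial twofold tube dilution in tryptose phosphate broth. Each compound was prepared as a 1000 μg/mL aqueous stock and diluted in double-strength broth, then 2×10^5 cells were added. Tubes were incubated aerobically at 37 °C for 24 h. The MIC was taken as the lowest concentration with no visible growth.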"}, "Escherichia coli [2]": {"tested_on": "Escherichia coli", "assay": "Minimum inhibitory concentration against Escherichia coli (Vogel)", "format": "functional", "in_short": "as §2"}, "Streptococcus mutans [3]": {"tested_on": "Streptococcus mutans", "assay": "Compound is evaluated for the growth inhibition of Streptococcus mutans OMZ-61", "format": "functional"}, "Proteus mirabilis": {"tested_on": "Proteus mirabilis", "assay": "Minimum antimicrobial inhibitory concentration against Proteus mirabilis MGH-1", "format": "functional", "in_short": "as §2"}, "Streptococcus mutans [4]": {"tested_on": "Streptococcus mutans", "assay": "Compound is evaluated for the effect of saliva upon the antiplaque activity of the compound at 0% of saliva and at 0.025 percentage of compound; - = No staining", "format": "functional, organism-based", "in_short": "as §1"}, "Streptococcus mutans [5]": {"tested_on": "Streptococcus mutans", "assay": "Compound is evaluated for the effect of saliva upon the antiplaque activity of the compound at 50% of saliva and at 0.01 percentage of compound; - = No staining", "format": "functional, organism-based", "in_short": "as §1"}, "Streptococcus mutans [6]": {"tested_on": "Streptococcus mutans", "assay": "Compound is evaluated for the effect of saliva upon the antiplaque activity of the compound at 50% of saliva and at 0.025 percentage of compound; - = No staining", "format": "functional, organism-based", "in_short": "as §1"}, "Streptococcus mutans [7]": {"tested_on": "Streptococcus mutans", "assay": "Compound is evaluated for plaque-bactericidal index (PBI) against Streptococcus mutans 10449", "format": "functional"}, "Streptococcus mutans [8]": {"tested_on": "Streptococcus mutans", "assay": "Compound is evaluated for the effect of saliva upon the antiplaque activity of the compound at 0% of saliva and at 0.05 percentage of compound; - = No plaque accumulation", "format": "functional, organism-based", "in_short": "as §1"}, "Streptococcus mutans [9]": {"tested_on": "Streptococcus mutans", "assay": "Compound is evaluated for the effect of saliva upon the antiplaque activity of the compound at 0% of saliva and at 0.025 percentage of compound; - = No plaque accumulation", "format": "functional, organism-based", "in_short": "as §1"}, "Actinomyces viscosus [10]": {"tested_on": "Actinomyces viscosus", "assay": "Compound is evaluated for minimal bactericidal concentration against plaque formation for Actinomyces viscosus", "format": "functional, organism-based", "in_short": "(§3)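 Preformed in vitro plaques of S. mutans NCTC 10449 or A. viscosus M-100 were grown on ceramic hydroxylapatite under anaerobic conditions at 37 °C in sucrose-supplemented medium. Plaques were immersed for 30 min at 37 °C in compound at 0.3–20 mM, rinsed, and moved to broth containing bromocresol purple. Kill was judged by no acid production, no turbidity increase and no growth on plating at 48 h. Plaques were run in quadruplicate.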"}, "Actinomyces naeslundii": {"tested_on": "Actinomyces naeslundii", "assay": "Compound is evaluated for plaque-bactericidal index (PBI) against Actinomyces naeslundii 631", "format": "functional"}, "Streptococcus mutans [11]": {"tested_on": "Streptococcus mutans", "assay": "Compound is evaluated for the effect of saliva upon the antiplaque activity of the compound at 0% of saliva and at 0.01 percentage of compound; - = No plaque accumulation", "format": "functional, organism-based", "in_short": "as §1"}, "Streptococcus mutans [12]": {"tested_on": "Streptococcus mutans", "assay": "Compound is evaluated for the effect of saliva upon the antiplaque activity of the compound at 50% of saliva and at 0.01 percentage of compound; - = No plaque accumulation", "format": "functional, organism-based", "in_short": "as §1"}, "Pseudomonas aeruginosa": {"tested_on": "Pseudomonas aeruginosa", "assay": "Minimum antimicrobial inhibitory concentration against Pseudomonas aeruginosa MGH-2", "format": "functional", "in_short": "as §2"}, "Streptococcus mitis": {"tested_on": "Streptococcus mitis", "assay": "Compound is evaluated for plaque-bactericidal index (PBI) against Streptococcus mitis 90557"}, "Streptococcus mutans [13]": {"tested_on": "Streptococcus mutans", "assay": "Compound is evaluated for the effect of saliva upon the antiplaque activity of the compound at 0% of saliva and at 0.05 percentage of compound; + = Slight staining", "format": "functional, organism-based", "in_short": "as §1"}, "Streptococcus mutans [14]": {"tested_on": "Streptococcus mutans", "assay": "Compound is evaluated for the effect of saliva upon the antiplaque activity of the compound at 50% of saliva and at 0.05 percentage of compound; + = Slight staining", "format": "functional, organism-based", "in_short": "as §1"}, "Escherichia coli [15]": {"tested_on": "Escherichia coli", "assay": "Antimicrobial minimum inhibitory concentration against Escherichia coli 100/B22", "format": "functional", "in_short": "as §2"}, "Streptococcus mutans [16]": {"tested_on": "Streptococcus mutans", "assay": "Minimum plaque inhibitory concentration using a standard test organism, Streptococcus mutans OMZ-61", "format": "functional, organism-based", "in_short": "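Ceramic hydroxylapatite plates were soaked twice for 1 min each in compound at […] (aqueous), air-dried and rinsed, then hung in sucrose beef-extract medium (pH 7.0) inoculated with late-log S. mutans OMZ-61. Incubation was anaerobic at 37 °C for 24 h, and treatment plus reinoculation were repeated for a second 24 h. Plaque was stained with 1% FD&C Red No. 3 and scored visually. The value is the lowest concentration giving no plaque while medium growth matched control.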"}, "Escherichia coli [17]": {"tested_on": "Escherichia coli", "assay": "Antimicrobial minimum inhibitory concentration against Escherichia coli AB1932-1", "format": "functional", "in_short": "as §2"}, "Streptococcus sanguinis": {"tested_on": "Streptococcus sanguinis", "assay": "Compound is evaluated for plaque-bactericidal index (PBI) against Streptococcus sanguis 10558"}, "Streptococcus mutans [18]": {"tested_on": "Streptococcus mutans", "assay": "Compound is evaluated for the inhibition of plaque-forming enzyme of Streptococcus mutans OMZ-61", "format": "functional", "in_short": "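S. mutans OMZ-61 was grown anaerobically at 37 °C for 24 h in glucose medium. The cell-free filtrate, adjusted to pH 5.5, served as the dextran/levan sucrase source. Reactions contained 3 μmol 14C-sucrose in citrate phosphate buffer pH 5.5 with 4% EtOH and ran 2 h at 37 °C. MeOH-insoluble polysaccharide was counted by scintillation. Compounds were tested at 50, 160 and 500 μg base/mL, with lower levels if needed, and I50 was read graphically.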"}, "Streptococcus mutans [19]": {"tested_on": "Streptococcus mutans", "assay": "Compound is evaluated for the effect of saliva upon the antiplaque activity of the compound at 50% of saliva and at 0.05 percentage of compound; - = No plaque accumulation", "format": "functional, organism-based", "in_short": "as §1"}, "Streptococcus mutans [20]": {"tested_on": "Streptococcus mutans", "assay": "Compound is evaluated for the effect of saliva upon the antiplaque activity of the compound at 50% of saliva and at 0.025 percentage of compound; - = No plaque accumulation", "format": "functional, organism-based", "in_short": "as §1"}, "[21]": {"assay": "Compound is evaluated for stain index", "format": "functional", "in_short": "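Ratio of the minimum concentration staining a plaque-free ceramic hydroxylapatite plate to the minimum plaque-inhibiting concentration, both run under the same conditions. Plates got two 1-min soaks (0.1–0.001%), each followed by air-drying, then a water rinse. They were then held 24 h anaerobically at 37 °C in sucrose beef-extract medium, with or without S. mutans OMZ-61, repeated once. Staining was 1-min 1% FD&C Red No. 3, scored visually.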"}, "Streptococcus mutans [22]": {"tested_on": "Streptococcus mutans", "assay": "Compound is evaluated for minimal bactericidal concentration against plaque formation for Streptococcus mutans", "format": "functional, organism-based", "in_short": "as §3"}, "Klebsiella pneumoniae": {"tested_on": "Klebsiella pneumoniae", "assay": "Minimum inhibitory concentration against Klebsiella pneumonia 39645", "format": "functional", "in_short": "as §2"}, "Actinomyces viscosus [23]": {"tested_on": "Actinomyces viscosus", "assay": "Compound is evaluated for plaque-bactericidal index (PBI) against Actinomyces viscosus M-100", "format": "functional"}}, "data": [{"smiles": "CCCCCCCCN=c1ccn(CCCCCCCCCCn2ccc(=NCCCCCCCC)cc2)cc1.Cl.Cl", "note": "[OCTENIDINE HYDROCHLORIDE]", "values": [{"measurement": "Staining potential", "setting": "Streptococcus mutans [1]", "value": "No staining"}, {"measurement": "MIC", "setting": "Staphylococcus aureus", "value": 1, "unit": "µg/mL"}, {"measurement": "MIC", "setting": "Escherichia coli [2]", "value": 1, "unit": "µg/mL"}, {"measurement": "MIC", "setting": "Streptococcus mutans [3]", "value": "1 (ug of base) ml-1"}, {"measurement": "MIC", "setting": "Proteus mirabilis", "value": 2, "unit": "µg/mL"}, {"measurement": "Staining potential", "setting": "Streptococcus mutans [4]", "value": "No staining"}, {"measurement": "Staining potential", "setting": "Streptococcus mutans [5]", "value": "No staining"}, {"measurement": "Staining potential", "setting": "Streptococcus mutans [6]", "value": "No staining"}, {"measurement": "PBI", "setting": "Streptococcus mutans [7]", "value": 25.6}, {"measurement": "Plaque accum", "setting": "Streptococcus mutans [8]", "value": "No plaque accumulation"}, {"measurement": "Plaque accum", "setting": "Streptococcus mutans [9]", "value": "No plaque accumulation"}, {"measurement": "Concentration", "setting": "Actinomyces viscosus [10]", "value": 1.6, "unit": "mM"}, {"measurement": "PBI", "setting": "Actinomyces naeslundii", "value": 19.2}, {"measurement": "Plaque accum", "setting": "Streptococcus mutans [11]", "value": "No plaque accumulation"}, {"measurement": "Plaque accum", "setting": "Streptococcus mutans [12]", "value": "No plaque accumulation"}, {"measurement": "MIC", "setting": "Pseudomonas aeruginosa", "value": 3.9, "unit": "µg/mL"}, {"measurement": "PBI", "setting": "Streptococcus mitis", "value": 32}, {"measurement": "Staining potential", "setting": "Streptococcus mutans [13]", "value": "No staining"}, {"measurement": "Staining potential", "setting": "Streptococcus mutans [14]", "value": "No staining"}, {"measurement": "MIC", "setting": "Escherichia coli [15]", "value": 1, "unit": "µg/mL"}, {"measurement": "Concentration", "setting": "Streptococcus mutans [16]", "value": 0.005, "unit": "%"}, {"measurement": "MIC", "setting": "Escherichia coli [17]", "value": 1, "unit": "µg/mL"}, {"measurement": "PBI", "setting": "Streptococcus sanguinis", "value": 32}, {"measurement": "I50", "setting": "Streptococcus mutans [18]", "value": "31 (ug of base) ml-1"}, {"measurement": "Plaque accum", "setting": "Streptococcus mutans [19]", "value": "No plaque accumulation"}, {"measurement": "Plaque accum", "setting": "Streptococcus mutans [20]", "value": "No plaque accumulation"}, {"measurement": "Stain index", "setting": "[21]", "value": 10}, {"measurement": "Concentration", "setting": "Streptococcus mutans [22]", "value": 3.2, "unit": "mM"}, {"measurement": "MIC", "setting": "Klebsiella pneumoniae", "value": 2, "unit": "µg/mL"}, {"measurement": "PBI", "setting": "Actinomyces viscosus [23]", "value": 19.2}]}]}
